Calls of active or inactive are those of the source. No cut-off for these calls is given here.
Experiments:
Homo sapiens [1] = species on record: Homo sapiens; assay: Inhibition of recombinant Mps1 I598F mutant (unknown origin) assessed as KNL1 phosphorylation level incubated for 10 min by Western blot analysis
U2OS [2] = assay: Induction of mitotic arrest in human U2OS cells harboring LAP-Mps1 531M mutant assessed as maintain in checkpoint-dependent arrest at 100 nM incubated for 16 hrs in the presence of nocodazole; type: functional, cell-based
Procedure, shortened: (§1)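 About 10 000 cells per 96-well plated on day 0. On day 1, nocodazole (200 ng/ml) plus Cpd-5 at various concentrations added for 16 h. Fixed in 5% formaldehyde, stained for phospho-histone H3-Ser10 and DAPI, up to nine images per well (~3000 cells). Mitotic index = pH3S10-positive/DAPI-positive cells, normalized; three independent experiments.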

HeLa [3] = assay: Induction of mitotic arrest in human HeLa cells harboring Mps1 C604Y mutant assessed as initiating anaphase at 200 nM and measured after nuclear envelope breakdown; type: functional, cell-based
HeLa [4] = assay: Inhibition of colony formation in human HeLa cells harboring Mps1 C604Y mutant at 80 nM incubated for 14 days in the presence of oligonucleotide by crystal violet staining based colony formation assay; type: functional, cell-based; conditions: time 14.0 day
Procedure, shortened: (§2)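 HeLa (1 × 10^6) transfected with mock, a 100-bp repair oligonucleotide alone, or oligonucleotide plus pX330 Cas9/Mps1-targeting gRNA. Selected with 80 nM Cpd-5 for 14 days in 10-cm plates, then stained with crystal violet.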

HeLa [5] = assay: Induction of mitotic arrest in human HeLa cells harboring Mps1-C604F mutant assessed as decrease in average mitotic time with mis seggregation at 200 nM relative to control; type: functional; set-up: scale not given: the % may be the effect or the level left
U2OS [6] = assay: Inhibition of colony formation in human U2OS cells harboring wild-type LAP-Mps1 assessed as cell survival incubated for 5 days by crystal violet staining based colony formation assay; type: functional; conditions: 120 h
Procedure, shortened: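 Cells seeded at ~1500 per 96-well on day 0; inhibitor added on day 1 over a concentration range. On day 6, fixed 10 min in 96% methanol, stained with 0.1% crystal violet, scanned and quantified. Survival relative to untreated; IC50 from dose–response curves; mean of three independent experiments. Culture in DMEM with 6% FCS.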

HCT-116 [7] = assay: Induction of mitotic arrest in human HCT-116 cells assessed as decrease in mitotic index at 30 nM incubated for 16 hrs; type: functional; set-up: scale not given: the % may be the effect or the level left; procedure, shortened: as §1
HCT-116 [8] = assay: Induction of mitotic arrest in human HCT-116 cells harboring Mps1 C604Y mutant assessed as mitotic index at 200 to 400 nM incubated for 16 hrs in the presence of nocodazole; type: functional, cell-based; conditions: dose 200-400 nM; procedure, shortened: as §1
HeLa [9] = assay: Inhibition of colony formation in human HeLa cells harboring wild-type Mps1 assessed as cell survival at 60 nM incubated for 14 days by crystal violet staining based colony formation assay; type: functional; conditions: time 14.0 day
Procedure, shortened: (§3)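 About 500–600 cells per 6-well plated on day 0, Cpd-5 added day 1 at 60 nM, colonies grown to day 14. Fixed 10 min in 96% methanol, stained with 0.1% crystal violet, scanned and analysed. Parental and drug-selected clones tested side by side.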

HCT-116 [10] = assay: Antiproliferative activity against human HCT-116 cells harboring Mps1 C604Y-B mutant assessed as change in Mps1 expression level by Western blot analysis; type: functional, cell-based
Procedure, shortened: (§4)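 Lysis in Tris/HCl pH 7.5 with 150 mM NaCl, 1% Triton X-100, DTT, EDTA, phosphatase and protease inhibitors. SDS-PAGE, transfer to nitrocellulose, block in 4% BSA 0.5 h at room temperature, primary antibody (Mps1-NT) overnight at 4 °C, secondary 1:2000 for 1 h, ECL chemiluminescence detection.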

U2OS [11] = assay: Induction of mitotic arrest in human U2OS cells harboring LAP-Mps1 S611R mutant assessed as maintain in checkpoint-dependent arrest at 100 nM incubated for 16 hrs in the presence of nocodazole; type: functional, cell-based; procedure, shortened: as §1
HCT-116 [12] = assay: Antiproliferative activity against human HCT-116 cells harboring Mps1 C604Y-A mutant assessed as change in Mps1 expression level by Western blot analysis; type: functional, cell-based; procedure, shortened: as §4
DLD-1 [13] = assay: Induction of mitotic arrest in human DLD-1 cells assessed as decrease in mitotic index at 30 nM incubated for 16 hrs; type: functional; set-up: scale not given: the % may be the effect or the level left; procedure, shortened: as §1
U2OS [14] = assay: Induction of mitotic arrest in human U2OS cells harboring LAP-Mps1 I598F mutant assessed as maintain in checkpoint-dependent arrest at 100 nM incubated for 16 hrs in the presence of nocodazole; type: functional, cell-based; procedure, shortened: as §1
DLD-1 [15] = assay: Induction of mitotic arrest in human DLD-1 cells harboring Mps1 S611R mutant assessed as mitotic index at 200 to 400 nM incubated for 16 hrs in the presence of nocodazole; type: functional, cell-based; conditions: dose 200-400 nM; procedure, shortened: as §1
HeLa [16] = assay: Induction of mitotic arrest in human HeLa cells expressing histone H2B-YFP assessed as initiating anaphase at 50 to 100 nM incubated for 16 hrs and measured within 15 min after nuclear envelope breakdown by time-lapse microscopy relative to control; type: functional; conditions: dose 50-100 nM, time 975 min, 16.25 h
Procedure, shortened: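 Live imaging of HeLa H2B-YFP cells in L-15 medium at 37 °C after DMSO or 50/100 nM Cpd-5, no nocodazole. Time from nuclear envelope breakdown to anaphase onset recorded for 50 cells per condition; cumulative anaphase-onset percentage and mean mitotic duration.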

HCT-116 [17] = assay: Inhibition of colony formation in human HCT-116 cells harboring wild-type Mps1 assessed as cell survival at 60 nM incubated for 14 days by crystal violet staining based colony formation assay; type: functional; conditions: time 14.0 day; procedure, shortened: as §3
HeLa [18] = assay: Inhibition of colony formation in human HeLa cells harboring Mps1 C604Y mutant at 80 nM incubated for 14 days in the presence of oligonucleotide and Cas9/gRNA by crystal violet staining based colony formation assay; type: functional, cell-based; conditions: time 14.0 day; procedure, shortened: as §2
U2OS [19] = assay: cells; type: functional, cell-based; conditions: Homo sapiens, 120 h
HeLa [20] = assay: Inhibition of colony formation in human HeLa cells harboring Mps1 I598F mutant assessed as cell survival at 60 nM incubated for 14 days by crystal violet staining based colony formation assay; type: functional; conditions: time 14.0 day; procedure, shortened: as §3
HCT-116 [21] = assay: Inhibition of colony formation in human HCT-116 cells harboring Mps1 531M mutant assessed as cell survival at 60 nM incubated for 14 days by crystal violet staining based colony formation assay; type: functional; conditions: time 14.0 day; procedure, shortened: as §3
U2OS [22] = assay: Induction of mitotic arrest in human U2OS cells harboring LAP-Mps1 C604Y mutant assessed as maintain in checkpoint-dependent arrest at 100 nM incubated for 16 hrs in the presence of nocodazole; type: functional, cell-based; procedure, shortened: as §1
HeLa [23] = assay: Induction of mitotic arrest in human HeLa cells assessed as depletion in KNL1 phosphorylation at 50 to 100 nM by immunostaining method; type: functional, cell-based; conditions: dose 50-100 nM
Procedure, shortened: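 HeLa cells given DMSO, 50 or 100 nM Cpd-5, immunostained for phospho-KNL1 (MELT13/17) and CREST, DNA with DAPI. Kinetochore ph-KNL1/CREST fluorescence intensity ratios from 200 kinetochores per condition.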

DLD-1 [24] = assay: Antiproliferative activity against human DLD-1 cells harboring Mps1 S611R mutant assessed as change in Mps1 expression level by Western blot analysis; type: functional, cell-based; procedure, shortened: as §4
DLD-1 [25] = assay: Inhibition of colony formation in human DLD-1 cells harboring Mps1 S611R mutant assessed as cell survival at 60 nM incubated for 14 days by crystal violet staining based colony formation assay; type: functional; conditions: time 14.0 day; procedure, shortened: as §3
Homo sapiens [26] = species on record: Homo sapiens; assay: Inhibition of recombinant Mps1 C604Y mutant (unknown origin) assessed as KNL1 phosphorylation level incubated for 10 min by Western blot analysis
DLD-1 [27] = assay: cells; type: functional, cell-based; conditions: Homo sapiens, DLD-1, 120 h
HeLa [28] = assay: Induction of mitotic arrest in human HeLa cells harboring Mps1-C604F mutant assessed as […] in average mitotic time with severe seggregation at 400 nM relative to control; type: functional
HeLa [29] = assay: Induction of mitotic arrest in human HeLa cells harboring Mps1-C604F mutant assessed as decrease in average mitotic time with most mild seggregation errors at 200 nM; type: functional, cell-based
HeLa [30] = assay: cells; type: functional, cell-based; conditions: Homo sapiens, 120 h
Homo sapiens [31] = species on record: Homo sapiens; assay: Inhibition of recombinant Mps1 531M mutant (unknown origin) assessed as KNL1 phosphorylation level incubated for 10 min by Western blot analysis
HCT-116 [32] = assay: Inhibition of colony formation in human HCT-116 cells harboring Mps1 C604Y-B mutant assessed as cell survival at 60 nM incubated for 14 days by crystal violet staining based colony formation assay; type: functional; conditions: time 14.0 day; procedure, shortened: as §3
Homo sapiens [33] = species on record: Homo sapiens; assay: Inhibition of recombinant Mps1 S611R mutant (unknown origin) assessed as KNL1 phosphorylation level incubated for 10 min by Western blot analysis
HeLa [34] = assay: Induction of mitotic arrest in human HeLa cells expressing histone H2B-YFP assessed as chromosome misalignment at 50 to 100 nM incubated for 16 hrs by time-lapse microscopy relative to control; type: functional; conditions: dose 50-100 nM
Procedure, shortened: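 HeLa H2B-YFP cells imaged live at 37 °C in L-15 after DMSO or 50/100 nM Cpd-5. Anaphases scored for missegregation as mild (up to 3 chromosomes) or severe (>3 chromosomes), 50 cells per condition.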

HeLa [35] = assay: Antiproliferative activity against human HeLa cells harboring Mps1 I598F mutant assessed as change in Mps1 expression level by Western blot analysis; type: functional, cell-based; procedure, shortened: as §4
HeLa [36] = assay: Induction of mitotic arrest in human HeLa cells harboring Mps1 C604F mutant assessed as initiating anaphase at 200 nM and measured after nuclear envelope breakdown; type: functional, cell-based
HCT-116 [37] = assay: Inhibition of colony formation in human HCT-116 cells harboring Mps1 C604Y-A mutant assessed as cell survival at 60 nM incubated for 14 days by crystal violet staining based colony formation assay; type: functional; conditions: time 14.0 day; procedure, shortened: as §3
HCT-116 [38] = assay: cells; type: functional, cell-based; conditions: Homo sapiens, HCT-116, 120 h
HCT-116 [39] = assay: Induction of mitotic arrest in human HCT-116 cells harboring Mps1 I531M mutant assessed as mitotic index at 200 to 400 nM incubated for 16 hrs in the presence of nocodazole; type: functional, cell-based; conditions: dose 200-400 nM; procedure, shortened: as §1
HeLa [40] = assay: Induction of mitotic arrest in human HeLa cells assessed as decrease in average mitotic time with severe seggregation errors at 100 nM relative to control; set-up: scale not given: the % may be the effect or the level left
HCT-116 [41] = assay: Antiproliferative activity against human HCT-116 cells harboring Mps1 531M mutant assessed as change in Mps1 expression level by Western blot analysis; type: functional, cell-based; procedure, shortened: as §4
HCT-116 [42] = assay: Inhibition of colony formation in human HCT-116 cells harboring Mps1 C604Y-B mutant assessed as cell survival incubated for 5 days crystal violet staining based colony formation assay; type: functional; conditions: HCT-116, 120 h
Procedure, shortened: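 Cells (~1500 per well, 96-well format) seeded day 0; inhibitor added day 1 over a range of concentrations; on day 6 fixed 10 min in 96% methanol, stained with 0.1% crystal violet, washed, scanned and quantified. Grown in DMEM with 6% FCS, penicillin-streptomycin, 2 mM L-glutamine. Survival relative to untreated; IC50 from curve fit, average of three independent experiments.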

inhibition (Homo sapiens [1]): Active | IC50 (U2OS [19]): 20.6 nM | inhibition (Homo sapiens [26]): Active | IC50 (DLD-1 [27]): 24.6 nM | IC50 (HeLa [30]): 252 nM | inhibition (Homo sapiens [31]): Active | inhibition (Homo sapiens [33]): Active | IC50 (HCT-116 [38]): 20.1 nM
Compound: CCc1cccc(CC)c1NC(=O)c1nn(C)c2c1CCc1cnc(Nc3ccc(N4CCN(C)CC4)cc3OC)nc1-2
Activity (U2OS [2]): Active | Activity (HeLa [3]): inactive | Activity (HeLa [4]): Active | Activity (HeLa [5]): 70% | IC50 (U2OS [6]): 33.2 nM | Activity (HCT-116 [7]): 60% | Activity (HCT-116 [8]): Active | inhibition (HeLa [9]): inactive | Activity (HCT-116 [10]): inactive | Activity (U2OS [11]): Active | Activity (HCT-116 [12]): inactive | Activity (DLD-1 [13]): 70% | Activity (U2OS [14]): Active | Activity (DLD-1 [15]): Active | Activity (HeLa [16]): 100% | inhibition (HCT-116 [17]): inactive | Activity (HeLa [18]): Active | inhibition (HeLa [20]): Active | inhibition (HCT-116 [21]): Active | Activity (U2OS [22]): Active | Activity (HeLa [23]): Active | Activity (DLD-1 [24]): inactive | inhibition (DLD-1 [25]): Active | Activity (HeLa [28]): 100% | Activity (HeLa [29]): Active | inhibition (HCT-116 [32]): Active | Activity (HeLa [34]): 100% | Activity (HeLa [35]): inactive | Activity (HeLa [36]): inactive | inhibition (HCT-116 [37]): Active | Activity (HCT-116 [39]): Active | Activity (HeLa [40]): 100% | Activity (HCT-116 [41]): inactive | IC50 (HCT-116 [42]): 310 nM

— ChEMBL document CHEMBL5647693, “Molecular basis underlying resistance to Mps1/TTK inhibitors” (Oncogene, 2016)
